Sampled rows, rich in hits. Any-hit rate of the full collection: about 2.5%.
NPY Y1 blocker – NPY-Y1 (human) receptor antagonism. P25929. HEK293-CNG Y1 cells, membrane potential fluorescence; NPY at EC95, then isoproterenol. inhibition, % at 3.6 µM. 200,000 compounds, 1% hits. AID 1040;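 active means inhibition above the campaign mean inhibition of all tested compounds plus 3 SD, cut at about 20% in these data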;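 further: 0% = DMSO wells given NPY plus isoproterenol and 100% = isoproterenol alone without NPY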
Target sequence (P25929 whole entry, looked up): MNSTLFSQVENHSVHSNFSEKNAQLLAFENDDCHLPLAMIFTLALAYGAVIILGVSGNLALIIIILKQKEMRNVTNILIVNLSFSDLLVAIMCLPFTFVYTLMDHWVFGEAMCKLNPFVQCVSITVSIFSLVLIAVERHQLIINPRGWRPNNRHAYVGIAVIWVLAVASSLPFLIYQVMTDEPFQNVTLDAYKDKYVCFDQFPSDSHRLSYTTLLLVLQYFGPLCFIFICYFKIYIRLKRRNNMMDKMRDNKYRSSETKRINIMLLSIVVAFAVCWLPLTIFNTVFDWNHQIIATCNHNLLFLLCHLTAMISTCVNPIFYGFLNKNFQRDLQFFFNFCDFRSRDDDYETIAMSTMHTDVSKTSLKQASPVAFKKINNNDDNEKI
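Assay system: HEK293 Y1/CNG channel cell line; Doses: single compound dose of 3.6 µM, 0.4% DMSO; Timing: dye 3 h, compound 60 min room temperature, stimulation 45 min; Technique: Membrane-potential fluorescent dye readout; Measure: % inhibition of NPY effect.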
NPY-Y1 PAM-ag – potentiators or agonists of human neuropeptide Y receptor Y1; AID 1304; activation, % at 3.6 µM; NPY-Y1 expressing cells, potentiator/agonist activation; P25929; 220,000 compounds, 0.37% hits; in the data active means activation above about 33%, passing the limit was not always enough;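 further: cells stimulated with NPY at EC10 then isoproterenol at EC100; 0% = low agonist plus stimulus and 100% = saturating agonist plus stimulus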
Insulin prom up – MIN6 insulin promoter up-regulation; z-score at 5 µM; MIN6 insulin promoter-GFP reporter, high-content imaging; active compounds read high; 190,000 compounds, 0.3% hits;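 active means z-score above 3 at 5 µM with at least 500 cells counted in the well; inconclusive means wells under 500 cells, flagged as cytotoxic or low count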
Insulin prom inh – TRM-6 insulin promoter activity inhibition; inhibition, % at 2 µM; AID 1273; 130,000 compounds, 0.9% hits; TRM-6 cells, insulin promoter-eGFP reporter, imaging; reporter expression induced with tamoxifen;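 active means inhibition above the mean plus 3 SD, with well images judged a real hit on visual review, cut at about 60% in these data, passing the limit was not always enough; inconclusive means inhibition over the cutoff but images rejected on review; inactive means inhibition not above the cutoff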
NPY-Y2 PAM-ag – potentiators or agonists of human neuropeptide Y receptor Y2; P49146; cells expressing NPY-Y2, potentiator/agonist read-out; activation, % at 3.6 µM; 220,000 compounds, 0.45% hits; in the data active means activation above about 27%;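 further: cells stimulated with NPY near EC25 plus isoproterenol at EC100; 0% = vehicle plus submaximal agonist and 100% = vehicle plus saturating agonist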
NPY-Y2 antag – blocks the human neuropeptide Y Y2 receptor; NPY-Y2 expressing cells, antagonist mode; inhibition, % at 2.7 µM; 140,000 compounds, 0.99% hits; AID 793; in the data active means inhibition above about 17%;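 further: 0% = vehicle with agonist challenge and 100% = reference antagonist with challenge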
Starred values were filed as active, the others as inactive; u = inconclusive; x = no result given.

SMILES	NPY Y1 blocker	NPY-Y1 PAM-ag	Insulin prom up	Insulin prom inh	NPY-Y2 PAM-ag	NPY-Y2 antag
Cc1ccc(N2C(=O)C(Cl)=C(NCc3ccccc3)C2=O)c(C)c1	3	6	0.36	24	-10	1
CCOC(=O)C(C)(C)N(Cc1ccc(C)cc1)S(=O)(=O)c1ccc(Cl)c([N+](=O)[O-])c1	0	76*	0.15	x	51*	0
N#Cc1nc(COc2ccc(Br)cc2)oc1N1CCCC1	27*	-23	-0.41	9	-49	22*
CC(=O)c1sc2nc(C)cc(C)c2c1N	-4	-30	0.33	77*	4	2
COc1cc(C2SC(C)C(=O)N2CCc2ccccc2)cc(OC)c1OC (configuration not stated)	-3	-5	-0.11	x	-19	x
O=C(c1ccccc1)c1ccc2nc[nH]c2c1	-8	-11	0.02	95*	-6	-2
CC(C)OCCCNC(=S)NNC(=O)c1ccc(Cl)c(Cl)c1	2	-33	0.69	x	-7	x
COc1ccc(OC)c(CN2CCC(CO)(CCOc3ccccc3)CC2)c1	11	-39	0.18	x	-49	x
Cc1[nH]n(-c2ccccc2)c(=O)c1C(c1ccc(O)c([N+](=O)[O-])c1)c1c(C)[nH]n(-c2ccccc2)c1=O	-4	5	x	77*	-13	2
CCN1c2ccccc2-c2nc3ccccc3n2C1c1cccs1 (configuration not stated)	37*	-10	0.31	-21	-9	25*
O=C(OCc1nnc(-c2ccccc2)o1)c1ccc2c(c1)OCCO2	11	-28	0.5	x	-40	20*
COc1ccc(Nc2nc(N)nc(CSc3nncn3C)n2)cc1	5	7	0.44	77*	4	1
Cc1ccccc1NC(=O)CSc1nnc(Cc2ccccc2)o1	2	-12	0.65	75*	3	0
COC(=O)CSc1nc2ccc(NC(=O)CSc3nnnn3Cc3ccccc3)cc2s1	-11	109*	-0.14	-18	105*	-2
CCOC(=O)c1cc2c(=O)n3ccccc3nc2n(CCCOC)c1=NC(=O)c1ccncc1	3	7	-1.1	x	2	x
COc1ccc(O[C@H]2C=C[C@@H](c3ccccc3)O[C@@H]2COC(=O)CC/C(C)=N/OC[C@@H](O)COCc2ccco2)cc1	7	-21	0.18	-29	-3	12
COc1ccc2c(c1)sc(N)[n+]2Cc1cc(C)cc2cccnc12	49*	-58	-1.1	x	-5	48*
Cc1cccc(-n2c(=O)[nH]c3c(C(N)=O)nc(CC(C)C)nc32)c1	-1	-1	0.61	82*	-18	2
CCC(=O)N/C(N)=N/c1nc(C)c2cc(OC)ccc2n1	4	-2	0.01	80*	-12	0
CCOC(=O)CSc1nc(NCc2ccco2)c2ccccc2n1	7	-5	0.28	-14	-12	3
Cn1c(Cc2ccccc2)nnc1SCc1ccc(C(=O)O)cc1	0	-16	0.39	75*	8	0
CCc1nc2sc(C(C)=O)c(N)c2c2c1CCCC2	x	6	0.07	x	-17	x
COC(=O)c1ccccc1NC(=O)CN1CCC(NC(=O)c2ccc(C)cc2)CC1	-1	-15	0.96	x	-1	3
Clc1ccc(-c2nc3cnccn3c2Nc2ccc3c(c2)OCO3)cc1	15	5	-0.79	x	12	10
Clc1ccc(CN(Cc2ccc(Cl)cc2)c2nn[nH]n2)cc1	31*	-30	1.2	-18	-26	x
SMILES	NPY Y1 blocker	NPY-Y1 PAM-ag	Insulin prom up	Insulin prom inh	NPY-Y2 PAM-ag	NPY-Y2 antag
CC(=O)Nc1ccc(Nc2cc(C)nc3c(-c4ccc(Cl)cc4)c(C)nn23)cc1	-5	23	0.32	x	2	-6
Cc1[nH]n(-c2ccc(F)cc2)c(=O)c1C=Nc1ccc(S(=O)(=O)N(C)C)cc1	1	-11	-0.27	20	-11	-1
CCC(C(=O)Nc1cc(C)on1)c1ccccc1 (configuration not stated)	-5	12	0.26	70*	10	4
CCc1nnc(NC(=O)CSc2nnc(Cc3cc(=O)[nH]c(=O)[nH]3)n2-c2ccc(OC)cc2)s1	-1	6	0.24	78*	-5	x
Nc1cnc(Nc2ccc(Br)cc2)nc1N	x	21	-0.03	x	22	x
COC(=O)c1ccc(Oc2nc(SC)nc(N(C)C)n2)cc1	x	14	0.04	x	10	x
COc1ccc(C2c3c(ncn(Cc4ccco4)c3=N)Oc3ccc4ccccc4c32)cc1 (configuration not stated)	18	-9	-0.79	x	-10	15
COc1ccc(NC(=S)NNC(=S)Nc2cccc(C(F)(F)F)c2)cc1	x	43*	-0.74	x	27	x
CCOC(=O)c1c(NC(=O)CN2CCCCC2)sc2c1CCN(C(=O)OCC)C2	56*	-29	-0.26	x	-10	36*
COc1ccccc1NS(=O)(=O)c1cc(NC(=O)Nc2ccccc2)ccc1N1CCCCC1	-9	58*	-1.3	36	46*	1
N#CCCn1cc(/C=C(\C#N)c2nc3ccccc3s2)c(-c2ccc(F)cc2)n1	-1	8	0.44	74*	6	-1
Cc1ccc(CSc2nnc(-c3ccc(NS(=O)(=O)c4ccccc4)cc3)o2)cc1	-3	-21	-0.07	20	-5	9
COc1ccc(S(=O)(=O)N2CCC(n3cnc4cc(C(F)(F)F)ccc43)CC2)cc1	-5	18	-2	8	3	0
COCCN1C=C(C(=O)OC)C(c2ccc(OC)c(OC)c2)C(C(=O)OC)=C1	3	-1	1.1	71*	-21	-1
CC(=O)NC1C(=O)N(CCc2ccccc2)c2ccc(Br)cc21 (configuration not stated)	23*	-19	-0.2	72*	-7	23*
CCOc1ccc(Br)cc1S(=O)(=O)Nc1ccc(Cl)c(S(=O)(=O)N(CC)c2ccccc2)c1	2	25	-0.31	-10	7	-3
COc1cc2c(cc1OC)/C(=C/c1ccc(Br)cc1)C(=O)OC2	14	-47	-0.13	71*	-15	7
CNNC(=S)Nc1cccc(C(F)(F)F)c1	x	-10	-0.46	x	12	x
O=[N+]([O-])c1ccc(N/N=C/c2c[nH]c3ccccc23)cc1	-20	55*	x	-223	48*	-8
C=CCc1ccccc1OCC(O)CN(CC)CC (configuration not stated)	-15	103*	x	-73	89*	2
COc1ccc(Nc2nc(N3CCCC3)nc3ccccc23)c(OC)c1	27*	-49	-1.8	35	-24	21*
